The target in assay [1] is T1, GCL (pure human recombinant GCLC and GCLM) (Homo sapiens, UniProt P48506+P48507).
T1 sequence (P48507 1-274): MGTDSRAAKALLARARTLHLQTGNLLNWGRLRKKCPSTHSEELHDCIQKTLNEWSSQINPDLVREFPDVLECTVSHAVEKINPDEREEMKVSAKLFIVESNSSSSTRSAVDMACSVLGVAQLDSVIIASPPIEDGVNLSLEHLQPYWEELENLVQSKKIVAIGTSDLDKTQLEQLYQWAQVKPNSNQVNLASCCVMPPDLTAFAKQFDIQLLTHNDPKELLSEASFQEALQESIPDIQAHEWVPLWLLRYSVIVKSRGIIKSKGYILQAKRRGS
T1 sequence (P48506 1-637): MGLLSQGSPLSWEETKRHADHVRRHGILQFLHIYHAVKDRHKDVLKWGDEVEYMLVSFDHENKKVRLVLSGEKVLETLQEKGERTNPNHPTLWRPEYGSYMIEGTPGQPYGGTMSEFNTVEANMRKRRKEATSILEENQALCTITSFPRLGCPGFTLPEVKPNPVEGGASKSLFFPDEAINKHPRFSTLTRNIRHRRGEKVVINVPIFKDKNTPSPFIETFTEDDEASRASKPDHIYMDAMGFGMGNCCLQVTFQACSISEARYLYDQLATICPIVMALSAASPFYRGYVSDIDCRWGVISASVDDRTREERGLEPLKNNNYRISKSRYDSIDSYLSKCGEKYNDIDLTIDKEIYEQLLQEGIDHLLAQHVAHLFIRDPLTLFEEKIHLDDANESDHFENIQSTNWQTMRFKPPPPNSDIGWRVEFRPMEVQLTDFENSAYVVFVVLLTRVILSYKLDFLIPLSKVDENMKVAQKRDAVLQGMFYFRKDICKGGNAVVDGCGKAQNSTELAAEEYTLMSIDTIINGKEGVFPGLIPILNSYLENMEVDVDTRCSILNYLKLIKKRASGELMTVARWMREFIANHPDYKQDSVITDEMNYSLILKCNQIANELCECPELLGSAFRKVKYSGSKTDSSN
Briefly: GCL functional assay. Type of assay: biochemical.

The next assay concerns the target T2, pure human GCLM protein (Homo sapiens, UniProt P48507).
T2 sequence (P48507 1-274): T1 sequence (P48507 1-274)
Briefly: Gel-based ABPP. Type of assay: binding. Summed up:
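Pure recombinant human GCLM (0.1 μg in 50 μL PBS) treated for 30 min at 37 °C with alkyne probe (10–100 μM final) or DMSO. In the competition format, protein is first preincubated with test compound for 30 min at 37 °C, then labelled with probe (50 μM final) for 2 h at 37 °C. Rhodamine-azide (1 μM final) appended by CuAAC, then reducing SDS-PAGE and in-gel fluorescence; silver stain confirms loading.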

The subject of the next assay is A2780 cells. As to the kind of experiment: Ferrostatin rescue experiment. Type of assay: cell-based, human. As to conditions: Ferrostatin-1 2 μM with EN25 50μM, A2780, 48 hr, Hoechst staining.
In assay [2] the test system is cysteines within proteins in A2780 cells. As to the kind of experiment: isoTOP-ABPP cysteine chemoproteomic profiling. As to conditions: A2780 cells treated 90 min; IA-alkyne 100 μM. Type of assay: cell-based, human.
For assay [3], the system named is RMG-1 ARID1A-positive ovarian cancer cells. As to the kind of experiment: Cell viability by Hoechst staining, RMG-1. The assay is classed as cell-based, human. As to conditions: Hoechst staining at 24 hr.
For a further assay, the system named is siGCLM A2780 cells. Briefly: Cell viability after GCLM knockdown. The assay is classed as cell-based, human. The settings on record: siGCLM vs siControl A2780, 24 hr treatment, Hoechst staining.
Assay [4] deals with T3, GCLM C114 (pure human GCLM and GCLC) (Homo sapiens, UniProt P48507).
T3 sequence (P48507 1-274): T1 sequence (P48507 1-274)
T3 sequence (P48506 1-637 partner): T1 sequence (P48506 1-637)
As to the kind of experiment: LC-MS/MS analysis of EN25 adduct on GCL complex. The assay is classed as binding. As to conditions: EN25 50 μM, 30 min at 37°C; tryptic digest LC-MS/MS.

Assay [5] relates to GSH levels in A2780 cells. Briefly: LC-MS/MS quantification of GSH levels, A2780. Type of assay: cell-based, human. As to conditions: SRM LC-MS/MS 4hr post treatment.
Assay [6] concerns A2780 ARID1A-negative ovarian cancer cells. Briefly: Cell viability by Hoechst staining, A2780. The assay is classed as cell-based, human. As to conditions: Hoechst staining at 24 hr. In short, it runs like this: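 A2780 cells seeded at 6,000/well in 96-well plates and left to adhere overnight, then dosed with test compound or DMSO vehicle for 24 hr. Fixed and stained with 10% formalin plus Hoechst 33342 for 15 min in the dark at room temperature, then washed three times with PBS before fluorescence reading. Expressed as percentage of DMSO control, mean ± sem, n=6 biologically independent replicates.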

In assay [7] the test system is GSH levels in RMG-1 cells. As to the kind of experiment: LC-MS/MS quantification of GSH levels, RMG-1. Type of assay: cell-based, human. The settings on record: SRM LC-MS/MS 4hr post treatment.

The results in this text go back to publication PMC10739677 (Chembiochem : a European journal of chemical biology, 2023).

As usually defined, the pIC50 is the IC50 on a negative log10 scale, so that one unit is a factor of ten.

pIC50: −log10 of the molar value.

Regarding `C#CCOc1ccc(-c2ccc(CNC(=O)c3ccc(CNC(=O)C=C)cc3)cc2)cc1` [EN25-alkyne], the pIC50 in [1] was 5.44. Besides, the “covalent labeling of GCLM” value on pure human GCLM protein (in-gel fluorescence after CuAAC with rhodamine-azide) is “showed covalent labeling of GCLM”.
In the case of `CCOC(=O)c1ccc(NC2CCCCC2)c(N)c1` [ferrostatin, Ferrostatin-1], in the assay on A2780 cells, the “rescue of EN25-mediated cell viability impairment” value is “attenuated the cell viability impairments conferred by EN25 treatment”.
`C=CC(=O)NCc1ccc(C(=O)Nc2ccc(Sc3ccc(C)c(C)c3)cc2)cc1` [EN25]: the “proteome-wide selectivity: potential off-targets” value in [2] is given as “nine potential off-targets of EN25 out of >5000 cysteines”. Moreover, the cell viability impairment entry in [3] was “RMG-1 cancer cells showed resistance to EN25-mediated cell viability impairments”; in [6] it was “more sensitive A2780 cancer cell line”. For the same compound, in assay [1], the pIC50 is 4.80. For the same compound, the “cell viability impairment upon GCLM knockdown” value with siGCLM A2780 cells was “GCLM knockdown with siRNA conferred hypersensitivity to EN25-mediated cell viability impairments”. Besides, the “site of covalent modification on GCL complex” value in assay [4] is “selective and covalent EN25 modification of C114 on GCLM”. For the same compound, the “competition of EN25-alkyne labeling of GCLM” value at pure human GCLM protein (pre-incubation 30 min at 37°C, then EN25-alkyne 50 μM for 2 h) is on record as “dose-responsive competition of this labeling by EN25”. Further, the GSH levels entry in [5] is given as “significantly lowered GSH levels in A2780 cancer cells”; in [7] it was “no changes observed in RMG-1 cells”.
